In PubChem BioAssay AID493235 (Broad Institute, 2011) one finds activation and AC500 data, which are given here for 80 compounds.

Where “and” joins values, the source holds several entries; their conditions need not be identical. Identical values can stand only once. Inconclusive results are not listed. Calls of active or inactive are those of the source.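 Rule for the calls: active = fitted dose curve passes 500% activation at or below the top valid tested dose; inconclusive = no clear call, values can overlap the other calls; inactive = the rest, opposite-direction activity included.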

Assay [1] can be described thus: activation of hypoxia-responsive element reporter – cell-based, U2OS, luminescence, dry powder, set 7, dose response (AID 493235). The following applies: U2OS HRE-luciferase reporter, luminescence; at 38 µM (top of the series). Put shortly: (§1)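 Test system – human U2OS osteosarcoma cells stably expressing 3×HRE-driven luciferase reporter · Quantity – 6,000 cells/well · Medium – DMEM without phenol red, with 10% fetal bovine serum · Compound – 8 concentrations, 3-fold steps · Times – cells grown 24 h before dosing, compound exposure 24 h at 37 °C · Detection – luminescence with Steady-Glo luciferase reagent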
For orientation: Reporter assays use an easily measured gene product as a stand-in for the process of interest.

In assay [2] the test system is U2OS HRE-luciferase reporter, luminescence. The description is as above. The method in brief:
as §1

Turning to `O=C(c1cc(-c2ccccc2)on1)N1CCN(c2ccncc2)CC1`, in assay [1], the activation was -14.8% (inactive).
For the compound `O=C(Nc1ncc2ccccc2n1)c1cc(-c2ccccc2)on1`, in assay [1], the activation is 104% (inactive).
Take `Oc1ccc(CN2CCC3CCCCC3C2)c2cccnc12` (stereo unspecified): the AC500 in assay [2] was 11.1 µM.
Turning to `c1ccc(-c2nnc(-c3ccccn3)nc2NCC2CCCCC2)cc1`, in assay [2], the AC500 was 2.17 µM.
Consider `C[C@@H](Nc1nc(-c2ccccn2)nnc1-c1ccccc1)c1ccccc1`, for which the AC500 in assay [2] is 3.92 µM.
Consider `c1ccc(-c2nnc(-c3ccccn3)nc2NCc2ccccn2)cc1`, for which the AC500 in assay [2] was 20.5 µM.
As for `C[C@@H](Nc1nc(-c2ccccn2)nnc1-c1ccccc1)C1CCCCC1`, the AC500 in assay [2] is 4.02 µM.
Regarding `O=C(c1cc(-c2ccccc2)on1)N1CCC(N2CCCC2)CC1`, the activation in assay [1] was 5.02% (inactive).
Regarding `Cc1cccc(CNC(=O)c2cc(-c3ccccc3)on2)c1`, the activation in assay [1] is 1.59% (inactive).
`c1ccc(-c2nnc(-c3ccccn3)nc2N2CCC(C3CCCCC3)C2)cc1` (stereo unspecified): in assay [2], the AC500 is 4.37 µM.
Still for that read-out and setting: as for `c1ccc(-c2nnc(-c3ccccn3)nc2NCCc2ccccn2)cc1`, the figure is 10.3 µM.
As for `O=C(Nc1nc(-c2ccccc2)cs1)c1cc(-c2ccccc2)on1`, the activation in assay [1] is -17.1% (inactive).
On the same count and under the same terms, as for `O=C(Nc1nc2ccccc2s1)c1cc(-c2ccccc2)on1`, the figure is 4.65% (inactive).
With `COc1ccc(CNc2nc(-c3ccccn3)nnc2-c2ccccc2)cc1`, the AC500 in assay [2] is 2.59 µM.
With `c1ccc(-c2nnc(-c3ccccn3)nc2N2CCN(c3ccncc3)CC2)cc1`, the AC500 in assay [2] is 9.6 µM.
For the compound `COc1cccc(CNc2nc(-c3ccccn3)nnc2-c2ccccc2)c1`, the AC500 in assay [2] was 2.07 µM.
`C[C@H](Nc1nc(-c2ccccn2)nnc1-c1ccccc1)C1CCCCC1`: the AC500 in assay [2] is 2.99 µM.
As to `CN1CCN(c2nc(-c3ccccn3)nnc2-c2ccccc2)CC1`, in assay [2], the AC500 is 12.1 µM.
`O=C(NC1CCc2ccccc2C1)c1cc(-c2ccccc2)on1` (stereo unspecified): the activation in assay [1] is 5.28% (inactive).
Same read-out and setting: as for `O=C(Nc1cn2ccccc2n1)c1cc(-c2ccccc2)on1`, the figure is 31.3% (inactive); as for `O=C(NCc1ccccc1)c1cc(-c2ccccc2)on1`, 50.8% (inactive); as for `Cc1ccccc1CNC(=O)c1cc(-c2ccccc2)on1`, 22.9% (inactive).
As for `CN1CCN(C(=O)c2cc(-c3ccccc3)on2)CC1`, the activation in assay [1] was 2.48% (inactive).
As for `Cc1ccc(Nc2nc(-c3ccccn3)nnc2-c2ccccc2)cn1`, the AC500 in assay [2] is 11.2 µM.
On to `Oc1ccc(CNC2Cc3ccccc3C2)c2cccnc12`, for which the AC500 in assay [2] is 28.6 µM.
Regarding `O=C(Nc1ccc2ccccc2n1)c1cc(-c2ccccc2)on1`, the activation in assay [1] is 12.3% (inactive).
Consider `c1ccc(-c2ccc(CNc3nc(-c4ccccn4)nnc3-c3ccccc3)cc2)cc1`, for which the AC500 in assay [2] was 0.71 µM.
Take `CC(Nc1nc(-c2ccccn2)nnc1-c1ccccc1)c1ccccc1` (stereo unspecified): the AC500 in assay [2] was 2.97 µM.
Turning to `Oc1ccc(CN2CCc3ccccc3C2)c2cccnc12`, the activation in assay [1] was 263% (inactive). Moreover, the AC500 in assay [2] is 3.21 µM.
With `Oc1ccc(CN2CCC(Cc3ccccc3)CC2)c2cccnc12`, the AC500 in assay [2] is 20.1 µM.
For `Cc1ccc(NC(=O)c2cc(-c3ccccc3)on2)cn1`, the activation in assay [1] was -7.72% (inactive).
Turning to `Cn1c(-c2ccccc2)cnc1Nc1nc(-c2ccccn2)nnc1-c1ccccc1`, the AC500 in assay [2] was 9.16 µM.
Take `O=C(NCCCO)c1cc(-c2ccccc2)on1`: the activation in assay [1] was 400% (inactive).
For `O=C(Nc1nnc(-c2ccccc2)s1)c1cc(-c2ccccc2)on1`, in assay [1], the activation is -7.41% (inactive).
Take `N#CC1(c2ccccc2)CCN(Cc2ccc(O)c3ncccc23)CC1`: the activation in assay [1] is 368% (inactive).
Consider `Cc1cccc(CNc2nc(-c3ccccn3)nnc2-c2ccccc2)c1`, for which the AC500 in assay [2] is 4.08 µM.
The same measure, in the same setting: with `c1ccc(-c2nnc(-c3ccccn3)nc2N2CCC(c3ccccc3)C2)cc1` (stereo unspecified) the figure was 1.72 µM.
Turning to `Cn1c(NC(=O)c2cc(-c3ccccc3)on2)nc2ccccc21`, the activation in assay [1] is -0.753% (inactive).
As for `CC(C)(C)c1ccc(CNc2nc(-c3ccccn3)nnc2-c2ccccc2)cc1`, the AC500 in assay [2] was 1.33 µM.
In the case of `c1ccc(-c2nnc(-c3ccccn3)nc2N2CCC(N3CCOCC3)CC2)cc1`, the AC500 in assay [2] is 4.84 µM.
For the compound `c1ccc(-c2nnc(-c3ccccn3)nc2NCCN2CCOCC2)cc1`, the AC500 in assay [2] is 9.37 µM.
Consider `COc1ccccc1N1CCN(Cc2ccc(O)c3ncccc23)CC1`, for which the AC500 in assay [2] is 26.5 µM.
On to `Clc1cccc(CNc2nc(-c3ccccn3)nnc2-c2ccccc2)c1`, for which the AC500 in assay [2] was 1.84 µM.
In the case of `O=C(NCCCn1ccnc1)c1cc(-c2ccccc2)on1`, the AC500 in assay [2] is 5.75 µM.
In the case of `O=C(NCCCN1CCOCC1)c1cc(-c2ccccc2)on1`, the AC500 in assay [2] was 11.3 µM.
For the compound `Cn1c(-c2ccccc2)cnc1NC(=O)c1cc(-c2ccccc2)on1`, the activation in assay [1] was 9.12% (inactive).
On to `Cc1cccc(NC(=O)c2cc(-c3ccccc3)on2)n1`, for which, in assay [1], the activation was 29.2% (inactive).
Regarding `Cc1ccc(CNc2nc(-c3ccccn3)nnc2-c2ccccc2)cc1`, the AC500 in assay [2] was 4.35 µM.
In the case of `Cc1ccc(CNc2nc(-c3ccccn3)nnc2-c2ccccc2)cc1C`, the AC500 in assay [2] is 1.31 µM.
`O=C(NCCN1CCOCC1)c1cc(-c2ccccc2)on1`: the AC500 in assay [2] is 14.2 µM.
With `C=CCNc1nc(-c2ccccn2)nnc1-c1ccccc1`, the AC500 in assay [2] was 9.45 µM.
With `CN(C)c1nc(-c2ccccn2)nnc1-c1ccccc1`, the AC500 in assay [2] was 14.2 µM.
For the compound `CC(C)(C)CCNc1nc(-c2ccccn2)nnc1-c1ccccc1`, in assay [2], the AC500 was 2.2 µM and 1.47 µM.
Regarding `O=C(NCCCCO)c1cc(-c2ccccc2)on1`, the AC500 in assay [2] was 2.82 µM.
On the same count and under the same terms, as for `c1ccc(-c2nnc(-c3ccccn3)nc2Nc2nc3ccccc3s2)cc1`, the figure is 5.89 µM.
Consider `O=C(Nc1ncc(-c2ccccc2)o1)c1cc(-c2ccccc2)on1`, for which the activation in assay [1] is 14.8% (inactive).
Turning to `OCC1CCN(Cc2ccc(O)c3ncccc23)CC1`, the activation in assay [1] is 480% (inactive).
Take `c1ccc(CNc2nc(-c3ccccn3)nnc2-c2ccccc2)cc1`: the AC500 in assay [2] was 5.52 µM.
Take `CC(C)(C)OC(=O)N1CCN(Cc2ccc(O)c3ncccc23)CC1`: the activation in assay [1] was 271% (inactive).
For `CC(C)(C)CCNC(=O)c1cc(-c2ccccc2)on1`, the AC500 in assay [2] is 35.8 µM.
Same read-out and setting: with `Cc1cccc(Nc2nc(-c3ccccn3)nnc2-c2ccccc2)n1` the figure was 10.7 µM.
For `CC1CN(Cc2ccc(O)c3ncccc23)CC(C)O1` (stereo unspecified), the activation in assay [1] is 95.7% (inactive).
Turning to `Cc1ccccc1CNc1nc(-c2ccccn2)nnc1-c1ccccc1`, in assay [2], the AC500 was 2.82 µM.
As for `c1ccc(-c2cccc(CNc3nc(-c4ccccn4)nnc3-c3ccccc3)c2)cc1`, the AC500 in assay [2] was 3.39 µM.
As to `c1ccc(-c2nnc(-c3ccccn3)nc2NCC2CCOCC2)cc1`, the AC500 in assay [2] was 14.2 µM.
Consider `c1ccc(-c2csc(Nc3nc(-c4ccccn4)nnc3-c3ccccc3)n2)cc1`, for which, in assay [2], the AC500 is 2.01 µM.
For the compound `c1ccc(-c2nnc(-c3ccccn3)nc2NCCCN2CCOCC2)cc1`, the AC500 in assay [2] is 10.2 µM.
The same measure, in the same setting: as for `c1ccc(-c2nnc(Nc3nc(-c4ccccn4)nnc3-c3ccccc3)s2)cc1`, the figure is 2.99 µM; as for `CCCCNC(=O)c1cc(-c2ccccc2)on1`, 9.47 µM; as for `O=C(NCC1CC1)c1cc(-c2ccccc2)on1`, 10 µM.
On to `c1ccc(-c2nnc(-c3ccccn3)nc2Nc2cnc3ccccc3n2)cc1`, for which the AC500 in assay [2] was 6.2 µM.
Consider `c1ccc(-c2cnc(Nc3nc(-c4ccccn4)nnc3-c3ccccc3)s2)cc1`, for which, in assay [2], the AC500 is 6.49 µM.
For the compound `O=C(c1cc(-c2ccccc2)on1)N1CCC(N2CCOCC2)CC1`, the activation in assay [1] is 8.48% (inactive).
Regarding `c1ccc(CCNc2nc(-c3ccccn3)nnc2-c2ccccc2)cc1`, in assay [2], the AC500 is 2.81 µM.
With `O=C(Nc1cnc2ccccc2c1)c1cc(-c2ccccc2)on1`, the activation in assay [1] was 28.8% (inactive).
Turning to `c1ccc(-c2nnc(-c3ccccn3)nc2NCC2CC2)cc1`, the AC500 in assay [2] was 8.75 µM.
As to `c1ccc(-c2nnc(-c3ccccn3)nc2NCc2cccnc2)cc1`, the AC500 in assay [2] is 15.3 µM.
As for `OCCCNc1nc(-c2ccccn2)nnc1-c1ccccc1`, in assay [2], the AC500 is 16.8 µM.
In the case of `CN(C)CCNC(=O)c1cc(-c2ccccc2)on1`, in assay [1], the activation is 29.6% (inactive).
Consider `OCC1CCN(c2nc(-c3ccccn3)nnc2-c2ccccc2)CC1`, for which the AC500 in assay [2] was 21.7 µM.
